# Calls of active or inactive are those of the source. The calls are words filed in the database; no cut-off is given here.
# Key:
# Plasmodium berghei [1] = assay: Antiplasmodial activity against Plasmodium berghei NK65 infected in Swiss mouse assessed as reduction in parasitemia at 20 mg/kg, po administered via gavage for 3 consecutive days post infection measured on day 5 post infection relative to control; assay type: functional; parameters: scale not given: the % may be the effect or the level left
# Summary of the method: (§1)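 P. berghei NK65 suppressive test: adult Swiss outbred mice (20±2 g) inoculated ip with 1×10^5 infected red cells, randomized to groups, dosed daily for three days by oral gavage or ip injection with test compound at 50 mg/kg in 3% (v/v) DMSO; CQ 20 mg/kg and vehicle groups in parallel. Giemsa-stained tail-blood smears on days 5, 7, 9; inhibition = [(C−T)/C]×100 versus untreated control.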
# HepG2 = assay: Cytotoxicity against human HepG2 cells assessed as reduction in cell viability after 24 hrs by MTT assay; assay type: cell-based; settings: HepG2, 24 h
# Summary of the method: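 HepG2 cells in RPMI-1640 with 10% heat-inactivated serum, seeded 5×10^3 per well, allowed to adhere 18 h at 37 °C, then exposed to compound (400–6.2 µM) for 24 h at 37 °C, 5% CO2. MTT (5 mg/mL) for 3 h, formazan dissolved in DMSO, absorbance 570 nm with 630 nm background; viability as percent of untreated control.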
# Plasmodium berghei [2] = assay: Antiplasmodial activity against Plasmodium berghei NK65 infected in Swiss mouse assessed as reduction in parasitemia at 20 mg/kg, ip administered for 3 consecutive days post infection measured on day 9 post infection relative to control; assay type: functional; parameters: scale not given: the % may be the effect or the level left; summary of the method: as §1
# Plasmodium falciparum [3] = assay: Plasmodicidal activity against Plasmodium falciparum 3D7A infected in erythrocytes assessed as parasite survival at 10 times IC50 pre-incubated for 24 hrs followed by compound washout and measured after 24 hrs by […] incorporation assay (reference value: 100%); assay type: functional
# Plasmodium berghei [4] = assay: Antiplasmodial activity against Plasmodium berghei NK65 infected in Swiss mouse assessed as assessed as mouse survival at 20 mg/kg, po administered via gavage for 3 consecutive days post infection measured on day 9 post infection (reference value: 19 +/- 5 days); assay type: functional
# Plasmodium falciparum [5] = assay: Plasmodicidal activity against Plasmodium falciparum 3D7A infected in erythrocytes assessed as parasite survival at 10 times IC50 pre-incubated for 48 hrs followed by compound washout and measured after 24 hrs by […] incorporation assay (reference value: 100%); assay type: functional
# Plasmodium berghei [6] = assay: Antiplasmodial activity against Plasmodium berghei NK65 infected in Swiss mouse assessed as reduction in parasitemia at 20 mg/kg, ip administered for 3 consecutive days post infection measured on day 5 post infection relative to control; assay type: functional; parameters: scale not given: the % may be the effect or the level left; summary of the method: as §1
# Plasmodium berghei [7] = assay: Antiplasmodial activity against Plasmodium berghei NK65 infected in Swiss mouse assessed as reduction in parasitemia at 20 mg/kg, po administered via gavage for 3 consecutive days post infection measured on day 9 post infection relative to control; assay type: functional; parameters: scale not given: the % may be the effect or the level left; summary of the method: as §1
# Plasmodium berghei [8] = assay: Antiplasmodial activity against Plasmodium berghei NK65 infected in Swiss mouse assessed as reduction in parasitemia at 20 mg/kg, ip administered for 3 consecutive days post infection measured on day 7 post infection relative to control; assay type: functional; parameters: scale not given: the % may be the effect or the level left; summary of the method: as §1
# Plasmodium berghei [9] = assay: Antiplasmodial activity against Plasmodium berghei NK65 infected in Swiss mouse assessed as assessed as mouse survival at 20 mg/kg, ip administered for 3 consecutive days post infection measured on day 9 post infection (reference value: 19 +/- 5 days); assay type: functional
# Plasmodium berghei [10] = assay: Antiplasmodial activity against Plasmodium berghei NK65 infected in Swiss mouse assessed as reduction in parasitemia at 20 mg/kg, po administered via gavage for 3 consecutive days post infection measured on day 7 post infection relative to control; assay type: functional; parameters: scale not given: the % may be the effect or the level left; summary of the method: as §1
# Plasmodium berghei [11] = assay: Antiplasmodial activity against Plasmodium berghei NK65 infected in Swiss mouse assessed as reduction in parasitemia at 50 mg/kg, ip administered for 3 consecutive days post infection measured on day 5 post infection relative to control; assay type: functional; parameters: scale not given: the % may be the effect or the level left; summary of the method: as §1
# Plasmodium falciparum [12] = assay: (§2) Antiplasmodial activity against of male Plasmodium falciparum NF54 gametocytes assessed as inhibition of xanthurenic acid-stimulated gamete formation at 1 uM preincubated for 24 to 48 hrs followed by xanthurenic acid stimulation and measured after 20 mins by automated time-lapse microscopy relative to control; assay type: functional
# Summary of the method: (§3)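 Mature NF54 gametocytes exposed to 1 µM compound (DMSO ≤0.25%) for 24 or 48 h, then activated by cooling 37→26 °C with 2.5 µM xanthurenic acid. Male: exflagellation by automated time-lapse microscopy at 20 min, three readings per well. Female: after 24 h at 26 °C, Cy3 anti-Pfs25 staining, four fields counted. Inhibition versus DMSO and 20 µM Gentian Violet controls; four independent repeats.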
# Plasmodium berghei [13] = assay: Antiplasmodial activity against Plasmodium berghei NK65 infected in Swiss mouse assessed as reduction in parasitemia at 50 mg/kg, ip administered for 3 consecutive days post infection measured on day 9 post infection relative to control; assay type: functional; parameters: scale not given: the % may be the effect or the level left; summary of the method: as §1
# Plasmodium berghei [14] = assay: Antiplasmodial activity against Plasmodium berghei NK65 infected in Swiss mouse assessed as reduction in parasitemia at 50 mg/kg, po administered via gavage for 3 consecutive days post infection measured on day 9 post infection relative to control; assay type: functional; parameters: scale not given: the % may be the effect or the level left; summary of the method: as §1
# Plasmodium falciparum [15] = assay: Antiplasmodial activity against early ring stage of Plasmodium falciparum assessed as increase in free heme levels after 32 hrs by UV-Vis spectrophotometry; assay type: functional, organism-based
# Plasmodium falciparum [16] = assay: Antiplasmodial activity against chloroquine-sensitive blood parasite forms of Plasmodium falciparum 3D7 infected in RBC by SYBR green assay; assay type: functional, organism-based; settings: 3D7, Erythrocyte
# Summary of the method: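 3D7 blood-stage cultures, sorbitol-synchronized twice beforehand, used at 5-10% parasitemia with >80% rings, diluted to 0.5% parasitemia and 2% hematocrit with graded compound (0.05% DMSO), triplicate; artesunate and chloroquine controls. SYBR green I lysis-buffer fluorescence at 485/535 nm; IC50 from curve fit relative to drug-free medium.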
# Mus musculus [17] = assay: Toxicity in Swiss mouse assessed as effect on body weight at 1000 mg/kg, po measured after 30 days; assay type: organism-based; settings: in vivo, 720 h
# Summary of the method: (§4)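 Single 1000 mg/kg dose given to mice by gavage or ip injection, 3 mice per group. Survival and body weight followed against untreated controls over 30 days of observation.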
# Plasmodium falciparum [18] = assay: Antiplasmodial activity against early ring stage form of Plasmodium falciparum assessed as induction of alterations in parasite morphology at 10 times IC50 concentration after 8 to 16 hrs by microscopic analysis; assay type: functional, organism-based
# Mus musculus [19] = assay: Toxicity in Swiss mouse assessed as survival at 1000 mg/kg, po measured up to 30 days; assay type: organism-based; settings: in vivo, 720 h; summary of the method: as §4
# Plasmodium berghei [20] = assay: Antiplasmodial activity against Plasmodium berghei NK65 infected in Swiss mouse assessed as mouse survival at 50 mg/kg, po administered for 3 consecutive days post infection measured on day 9 post infection (reference value: 19 +/- 5 days); assay type: functional
# Plasmodium falciparum [21] = assay: Antiplasmodial activity against chloroquine-sensitive schizont form of Plasmodium falciparum 3D7 infected in RBC after 72 hrs by SYBR green assay; assay type: functional, organism-based; settings: 3D7, Erythrocyte
# Summary of the method: (§5)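 Sorbitol-synchronized 3D7 cultures of each stage (or asynchronous) diluted to 0.5% parasitemia, 2% hematocrit, exposed to graded compound concentrations (0.05% DMSO) for 72 h in triplicate. Read-out: lysis buffer (20 mM Tris pH 7.5, 5 mM EDTA, 0.008% saponin, 0.08% Triton X-100) with SYBR green I 1:20000, fluorescence 485/535 nm, uninfected erythrocytes as background; IC50 by curve fitting versus drug-free growth.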
# Plasmodium berghei [22] = assay: Antiplasmodial activity against Plasmodium berghei NK65 infected in Swiss mouse assessed as reduction in parasitemia at 50 mg/kg, po administered via gavage for 3 consecutive days post infection measured on day 5 post infection relative to control; assay type: functional; parameters: scale not given: the % may be the effect or the level left; summary of the method: as §1
# Plasmodium falciparum [23] = assay: Antiplasmodial activity against early ring stage of Plasmodium falciparum assessed as decrease in hemozoin accumulation after 32 hrs by UV-Vis spectrophotometry; assay type: functional, organism-based
# Plasmodium falciparum [24] = assay: Antiplasmodial activity against chloroquine-sensitive trophozoite form of Plasmodium falciparum 3D7 infected in RBC after 72 hrs by SYBR green assay; assay type: functional, organism-based; settings: 3D7, Erythrocyte; summary of the method: as §5
# Plasmodium falciparum [25] = assay: Antiplasmodial activity against chloroquine-sensitive asynchronous form of Plasmodium falciparum 3D7 infected in RBC after 72 hrs by SYBR green assay; assay type: functional, organism-based; settings: 3D7, Erythrocyte; summary of the method: as §5
# Plasmodium falciparum [26] = assay: Antiplasmodial activity against Plasmodium falciparum assessed as fractional inhibitory concentration index at IC50 concentration in presence of artesunate by isobologram plot analysis
# Plasmodium berghei [27] = assay: Antiplasmodial activity against Plasmodium berghei NK65 infected in Swiss mouse assessed as reduction in parasitemia at 50 mg/kg, po administered via gavage for 3 consecutive days post infection measured on day 7 post infection relative to control; assay type: functional; parameters: scale not given: the % may be the effect or the level left; summary of the method: as §1
# Plasmodium falciparum [28] = assay: Antiplasmodial activity against chloroquine/pyrimethamine/sulfadoxine-resistant blood parasite forms of Plasmodium falciparum K1 infected in RBC by SYBR green assay; assay type: functional, organism-based; settings: K1, Erythrocyte
# Summary of the method: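 Sorbitol-synchronised K1 culture, mostly rings, at 0.5% parasitemia and 2% hematocrit exposed to serial compound dilutions (0.05% DMSO) in triplicate. Cells lysed with Tris/EDTA/saponin/Triton buffer containing SYBR green I; fluorescence read at 485/535 nm, uninfected erythrocytes as background. IC50 from curve fit versus drug-free growth.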
# Mus musculus [29] = assay: Toxicity in Swiss mouse assessed as effect on body weight at 1000 mg/kg, ip measured after 30 days; assay type: organism-based; settings: in vivo, 720 h; summary of the method: as §4
# Mus musculus [30] = assay: Toxicity in Swiss mouse assessed as survival at 1000 mg/kg, ip measured up to 30 days; assay type: organism-based; settings: in vivo, 720 h; summary of the method: as §4
# Plasmodium berghei [31] = assay: Antiplasmodial activity against liver stage of luciferase-expressing transgenic Plasmodium berghei sporozoites infected in human HepG2 cells administered 18 hrs before infection and measured after 48 hrs by luciferase reporter gene assay; assay type: functional, organism-based
# Summary of the method: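 HepG2 cells (3×10^3) plated overnight; compound (10^-4 to 10^-9 M) added 18 h before infection with 1×10^5 freshly isolated luciferase-expressing P. berghei sporozoites from Anopheles stephensi salivary glands; culture 48 h, luciferase activity taken as parasite viability; atovaquone positive control.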
# Plasmodium berghei [32] = assay: Antiplasmodial activity against Plasmodium berghei NK65 infected in Swiss mouse assessed as assessed as mouse survival at 50 mg/kg, ip administered via gavage for 3 consecutive days post infection measured on day 9 post infection (reference value: 19 +/- 5 days); assay type: functional
# Plasmodium berghei [33] = assay: Antiplasmodial activity against Plasmodium berghei NK65 infected in Swiss mouse assessed as reduction in parasitemia at 50 mg/kg, ip administered for 3 consecutive days post infection measured on day 7 post infection relative to control; assay type: functional; parameters: scale not given: the % may be the effect or the level left; summary of the method: as §1
# Plasmodium falciparum [34] = assay: Antiplasmodial activity against chloroquine-sensitive ring form of Plasmodium falciparum 3D7 infected in RBC after 72 hrs by SYBR green assay; assay type: functional, organism-based; settings: 3D7, Erythrocyte; summary of the method: as §5
# Plasmodium falciparum [35] = assay: as §2, with “female” for “male”; assay type: functional; summary of the method: as §3
structure (smiles),measurement,setting,value
CCN(CC)CCCC(C)Nc1ccnc2cc(Cl)ccc12 (centres undefined) [CHLOROQUINE],Activity,Plasmodium berghei [1],100%
same,EC50,HepG2,384 µM
same,Activity,Plasmodium berghei [2],100%
same,Survival,Plasmodium falciparum [3],16%
same,Survival,Plasmodium berghei [4],>30 days
same,Survival,Plasmodium falciparum [5],8%
same,Activity,Plasmodium berghei [6],100%
same,Activity,Plasmodium berghei [7],100%
same,Activity,Plasmodium berghei [8],100%
same,Survival,Plasmodium berghei [9],>30 days
same,Activity,Plasmodium berghei [10],100%
COc1ccc2c(c1)nc(-c1ccc(NC(=O)OC(C)(C)C)cc1)c1[nH]ccc12,Activity,Plasmodium berghei [11],61%
same,inhibition at 1 µM,Plasmodium falciparum [12],7%
same,Activity,Plasmodium berghei [13],58%
same,Activity,Plasmodium berghei [14],55%
same,Activity,Plasmodium falciparum [15],Dose-dependent effect
same,Survival,Plasmodium falciparum [3],14%
same,IC50,Plasmodium falciparum [16]; read-out: IC50,0.039 µM
same,IC50,Plasmodium falciparum [16]; read-out: pIC50 (converted),0.0398 µM
same,Activity,Mus musculus [17],Non-Toxic
same,Activity,Plasmodium falciparum [18],Active
same,Activity,Mus musculus [19],Non-Toxic
same,Survival,Plasmodium berghei [20],25 days
same,IC50,Plasmodium falciparum [21],0.028 µM
same,Activity,Plasmodium berghei [22],62%
same,Activity,Plasmodium falciparum [23],Dose-dependent effect
same,IC50,Plasmodium falciparum [24],0.05 µM
same,IC50,Plasmodium falciparum [25],0.033 µM
same,FIC,Plasmodium falciparum [26],1
same,Survival,Plasmodium falciparum [5],6%
same,Activity,Plasmodium berghei [27],54%
same,IC50,Plasmodium falciparum [28],0.041 µM
same,Activity,Mus musculus [29],Non-Toxic
same,Activity,Mus musculus [30],Non-Toxic
same,IC50,Plasmodium berghei [31],0.076 µM
same,Survival,Plasmodium berghei [32],24 days
same,Activity,Plasmodium berghei [33],34%
same,IC50,Plasmodium falciparum [34],0.039 µM
same,inhibition at 1 µM,Plasmodium falciparum [35],2%

# From ChEMBL document CHEMBL4145611, “Discovery of Marinoquinolines as Potent and Fast-Acting Plasmodium falciparum Inhibitors with in Vivo Activity” (J Med Chem, 2018)
